Experimental data collected from several papers.
Target: Mitogen-activated protein kinase kinase kinase 1 (MAP3K1, Homo sapiens, UniProt Q13233)

Cc1cnn2ncc(-c3ccnc(N(C)C)n3)c2c1  remaining binding (binding; 1 µM): 91%
COc1ccc2c(c1)O[C@@H](c1ccc(OC)c(OC)c1)C[C@H]2NC(=O)C1(c2ccc3c(c2)OC(F)(F)O3)CC1  remaining binding (cell-free assay; competition with immobilised ligand; 1 µM): 77%
CN(C)c1nccc(-c2cnc3ncccn23)n1  remaining binding (binding; 1 µM): 100%
O=C(N1CCS(=O)(=O)CC1)N1C[C@H](c2ccc(OC(F)(F)F)cc2)C[C@H](c2nc(C3CC3)no2)C1  remaining binding (cell-free assay; competition with immobilised ligand; 1 µM): 100%
FC(F)(F)Oc1cccc(-c2cnc3ccc(-c4ccncc4)nn23)c1  remaining binding (cell-free assay; competition with immobilised ligand; 5 µM): 80%
COc1ncc2cc3ccccc3nc2c1C#N  remaining binding (cell-free assay; competition with immobilised ligand; 5 µM): 99%
CN(CCCC(F)(F)F)c1nccc(-c2cnn3ncccc23)n1  remaining binding (binding; 1 µM): 75%
CSc1cccnc1N1CCN(Cc2nc3ccccc3[nH]2)CC1  remaining binding (cell-free assay; competition with immobilised ligand; 1 µM): 70%
N[C@@H]1CCN(c2nccc(-c3cnn4ncccc34)n2)C1  remaining binding (binding; 1 µM): 97%
c1cncc(-c2cccc(Nc3nccc(NC4CCCCC4)n3)c2)c1  remaining binding (binding; competition with immobilised ligand; 10 µM): 79%
O=C(c1ccc(Nc2nccc(-c3cc4ccccc4s3)n2)cc1)N1CCC(N2CCCC2)CC1  remaining binding (binding; competition with immobilised ligand; 1 µM): 98%
C[C@H]1CCN(c2nccc(-c3cnn4ncccc34)n2)C1  remaining binding (binding; 1 µM): 83%
O=C(c1ccc(Nc2ncc(Cl)c(-c3cc4ccccc4s3)n2)cc1)N1CCC(N2CCCC2)CC1  remaining binding (binding; competition with immobilised ligand; 1 µM): 79%
CNC(=O)Nc1ccc2c(c1)[C@@]1(CC2)OC(=O)N(CC(=O)N(Cc2ccc(F)cc2)[C@@H](C)C(F)(F)F)C1=O  remaining binding (cell-free assay; competition with immobilised ligand; 1 µM): 95%
C=CC(=O)N1CCC(C(=O)NCC(=O)N2CCN(c3nc(-c4cnc(N)nc4C(F)F)nc(N4CCOCC4)n3)CC2)CC1  remaining binding (binding; competition with immobilised ligand; 1 µM): 93%
C[C@H](NC(=O)c1cnc2n1[C@](C)(Cc1ccc(C#N)cc1)C(=O)N2c1cc(Cl)c(F)c(Cl)c1)C(=O)NC1(c2ccccn2)CC1  remaining binding (cell-free assay; competition with immobilised ligand; 1 µM): 100%
F[C@@H]1CCN(c2nccc(-c3cnn4ncccc34)n2)C1  remaining binding (binding; 1 µM): 100%
O=C(NCCCN1CCOCC1)c1ccc(Nc2nccc(-c3cc4ccccc4s3)n2)cc1  remaining binding (binding; competition with immobilised ligand; 1 µM): 92%
O=C(Nc1c[nH]nc1C(=O)NC1CCNCC1)c1cc(F)cc(F)c1  remaining binding (binding; competition with immobilised ligand; 1 µM): 84%
COc1cnc(Nc2cccc(S(N)(=O)=O)c2)nc1N1CCN(c2ccccc2)CC1  remaining binding (binding; competition with immobilised ligand; 1 µM): 100%
CN(c1nccc(-c2cnn3ncccc23)n1)C1CC1  remaining binding (binding; 1 µM): 81%
Cc1cc(-n2nc(Cc3cc(F)cc(C(F)(F)F)c3)nc2C)ccc1C(N)=O  remaining binding (cell-free assay; competition with immobilised ligand; 1 µM): 100%
